From ChEMBL document CHEMBL1134288, “Design and optimization of 20-O-linked camptothecin glycoconjugates as anticancer agents” (J Med Chem, 2001)

How the values were obtained:
[1] = organism: Canis familiaris; experiment: In vitro No effect conc (NOEC) with respect to elevated levels of Lactate dehydrogenase (LDH) using primary hepatocytes of dog; format: functional, Canis lupus familiaris, Hepatocyte
Outline: (§1)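 Primary hepatocytes were isolated by two-step liver perfusion: first an EGTA (0.5 mM)/HEPES buffer, then a HEPES (pH 7.4) buffer with CaCl2 and collagenase type IV. Cells were cultured in collagen sandwich gels in supplemented medium with 10% FCS, then given 48 h adaptation. DMSO stocks (3 mM) were diluted in medium. Treatment ran 1-7 days with daily medium change, and ALT, AST and LDH were read in the supernatant.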

[2] = organism: Canis familiaris; experiment: In vitro No effect conc (NOEC) with respect to elevated levels of alanine aminotransferase (ALT) using primary hepatocytes of dog; format: functional, Canis lupus familiaris, Hepatocyte; outline: as §1
[3] = organism: Canis familiaris; experiment: In vitro No effect conc (NOEC) with respect to elevated levels of aspartate aminotransferase (AST) using primary hepatocytes of dog; format: functional, Canis lupus familiaris, Hepatocyte; outline: as §1
[4] = organism: Homo sapiens; experiment: In vitro No effect conc (NOEC) with respect to elevated levels of Lactate dehydrogenase (LDH) using primary hepatocytes of human; format: functional, Hepatocyte; outline: as §1
[5] = organism: Homo sapiens; experiment: In vitro No effect conc (NOEC) with respect to elevated levels of alanine aminotransferase (ALT) using primary hepatocytes of human; format: functional, Hepatocyte; outline: as §1
[6] = organism: Homo sapiens; experiment: In vitro No effect conc (NOEC) with respect to elevated levels of aspartate aminotransferase (AST) using primary hepatocytes of human; format: functional, Hepatocyte; outline: as §1
[7] = organism: Rattus norvegicus; experiment: In vitro No effect conc (NOEC) with respect to elevated levels of Lactate dehydrogenase (LDH) using primary hepatocytes of rat; format: functional, Hepatocyte; outline: as §1
[8] = organism: Rattus norvegicus; experiment: In vitro No effect conc (NOEC) with respect to elevated levels of alanine aminotransferase (ALT) using primary hepatocytes of rat; format: functional, Hepatocyte; outline: as §1
[9] = organism: Rattus norvegicus; experiment: In vitro No effect conc (NOEC) with respect to elevated levels of aspartate aminotransferase (AST) using primary hepatocytes of rat; format: functional, Hepatocyte; outline: as §1
[10] = system: B16-F10; experiment: In vitro cytotoxic activity against murine melanoma cell line B16F10 using MTT growth inhibition assay; format: functional, cell-based; details: Mus musculus
Outline: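 This murine melanoma line was grown in RPMI 1640 with 10% FCS, trypsinized at confluence and seeded at 20,000 cells/mL, then left 1 day. Compounds in DMSO or water were added. After 6 days, MTT (5 mg/mL stock) was added for 5 h at 37 °C, formazan was dissolved in 2-propanol/water, and absorbance was read at 595 nm to give IC50.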

[11] = system: HT-29; experiment: In vitro cytotoxic activity against human colon cancer cell line HT-29 using MTT growth inhibition assay; format: functional, cell-based
Outline: (§2)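 Cells were grown in RPMI 1640 with 10% FCS, trypsinized at confluence and plated at 50,000 cells/mL, then left 1 day. Compounds in DMSO or water were added, and growth was read 6 days later by MTT (5 mg/mL stock, 5 h at 37 °C). Formazan was dissolved in 2-propanol/water and absorbance read at 595 nm; IC50 was derived from this read-out.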

[12] = system: SW480; experiment: In vitro cytotoxic activity against human colon cancer cell line SW480 using MTT growth inhibition assay; format: functional, cell-based; outline: as §2

| Structure (SMILES) | NOEC [1] | NOEC [2] | NOEC [3] | NOEC [4] | NOEC [5] | NOEC [6] | NOEC [7] | NOEC [8] | NOEC [9] | IC50 [10] | IC50 [11] | IC50 [12] |
| --- | --- | --- | --- | --- | --- | --- | --- | --- | --- | --- | --- | --- |
| CC[C@@]1(O)C(=O)OCc2c1cc1n(c2=O)Cc2cc3c(CN(C)C)c(O)ccc3nc2-1.Cl [TOPOTECAN HYDROCHLORIDE] | 1 µM | 1 µM | 0.1 µM | 10 µM | 0.1 µM | 1 µM | 1 µM | 0.1 µM | 0.1 µM | – | – | – |
| CC[C@@]1(OC(=O)C(NC(=O)[C@H](CCCN=C(N)N)/N=C(\S)Nc2ccc(O[C@H]3O[C@@H](C)[C@@H](O)[C@@H](OC)[C@@H]3O)cc2)C(C)C)C(=O)OCc2c1cc1n(c2=O)Cc2cc3ccccc3nc2-1 (stereo partly specified) | – | – | – | – | – | – | – | – | – | 400 nM | 100 nM | 170 nM |
| CC[C@@]1(OC(=O)[C@H](NC(=O)[C@H](CCCCN)/N=C(\S)Nc2ccc(O[C@H]3O[C@@H](C)[C@@H](O)[C@@H](OC)[C@@H]3O)cc2)C(C)C)C(=O)OCc2c1cc1n(c2=O)Cc2cc3ccccc3nc2-1 | – | – | – | – | – | – | – | – | – | 600 nM | 120 nM | 150 nM |
| CC[C@@]1(OC(=O)[C@H](NC(=O)[C@H](CCCN=C(N)N)/N=C(\S)Nc2ccc(O[C@H]3O[C@@H](C)[C@@H](O)[C@@H](OC)[C@@H]3O)cc2)C(C)C)C(=O)OCc2c1cc1n(c2=O)Cc2cc3ccccc3nc2-1 | – | – | – | – | – | – | – | – | – | 400 nM | 100 nM | 110 nM |
| CC[C@@]1(OC(=O)CNC(=O)[C@H](Cc2c[nH]cn2)/N=C(\S)Nc2ccc(O[C@H]3O[C@@H](C)[C@@H](O)[C@@H](OC)[C@@H]3O)cc2)C(=O)OCc2c1cc1n(c2=O)Cc2cc3ccccc3nc2-1 | – | – | – | – | – | – | – | – | – | 30 nM | 10 nM | 15 nM |
| CC[C@@]1(OC(=O)[C@H](NC(=O)[C@H](Cc2c[nH]cn2)/N=C(\S)Nc2ccc(O[C@H]3O[C@@H](C)[C@@H](O)[C@@H](OC)[C@@H]3O)cc2)C(C)C)C(=O)OCc2c1cc1n(c2=O)Cc2cc3ccccc3nc2-1 | – | – | – | – | – | – | – | – | – | 600 nM | 160 nM | 230 nM |
| CC[C@@]1(OC(=O)C(NC(=O)[C@H](Cc2c[nH]cn2)/N=C(\S)Nc2ccc(O[C@H]3O[C@@H](C)[C@@H](O)[C@@H](OC)[C@@H]3O)cc2)C(C)C)C(=O)OCc2c1cc1n(c2=O)Cc2cc3ccccc3nc2-1 (stereo partly specified) | 10 µM | 10 µM | 10 µM | 30 µM | 30 µM | 30 µM | 10 µM | 10 µM | 10 µM | 250 nM | 60 nM | 170 nM |
| CC[C@@]1(OC(=O)CNC(=O)[C@H](CCCCN)/N=C(\S)Nc2ccc(O[C@H]3O[C@@H](C)[C@@H](O)[C@@H](OC)[C@@H]3O)cc2)C(=O)OCc2c1cc1n(c2=O)Cc2cc3ccccc3nc2-1 | – | – | – | – | – | – | – | – | – | 50 nM | 10 nM | 30 nM |
| CC[C@@]1(OC(=O)C(NC(=O)[C@H](CCCCN)/N=C(\S)Nc2ccc(O[C@H]3O[C@@H](C)[C@@H](O)[C@@H](OC)[C@@H]3O)cc2)C(C)C)C(=O)OCc2c1cc1n(c2=O)Cc2cc3ccccc3nc2-1 (stereo partly specified) | 30 µM | 10 µM | 30 µM | 30 µM | 30 µM | 30 µM | 30 µM | 30 µM | 30 µM | 700 nM | 150 nM | 170 nM |
